Broadly, the IC50 is the concentration needed to halve the response being measured. Lower therefore signals greater potency.

Where only a bound is given, the exact number is not on record here.

The target in one assay is T1, Glucocorticoid receptor (Homo sapiens, UniProt P04150).
T1 sequence (P04150 whole entry): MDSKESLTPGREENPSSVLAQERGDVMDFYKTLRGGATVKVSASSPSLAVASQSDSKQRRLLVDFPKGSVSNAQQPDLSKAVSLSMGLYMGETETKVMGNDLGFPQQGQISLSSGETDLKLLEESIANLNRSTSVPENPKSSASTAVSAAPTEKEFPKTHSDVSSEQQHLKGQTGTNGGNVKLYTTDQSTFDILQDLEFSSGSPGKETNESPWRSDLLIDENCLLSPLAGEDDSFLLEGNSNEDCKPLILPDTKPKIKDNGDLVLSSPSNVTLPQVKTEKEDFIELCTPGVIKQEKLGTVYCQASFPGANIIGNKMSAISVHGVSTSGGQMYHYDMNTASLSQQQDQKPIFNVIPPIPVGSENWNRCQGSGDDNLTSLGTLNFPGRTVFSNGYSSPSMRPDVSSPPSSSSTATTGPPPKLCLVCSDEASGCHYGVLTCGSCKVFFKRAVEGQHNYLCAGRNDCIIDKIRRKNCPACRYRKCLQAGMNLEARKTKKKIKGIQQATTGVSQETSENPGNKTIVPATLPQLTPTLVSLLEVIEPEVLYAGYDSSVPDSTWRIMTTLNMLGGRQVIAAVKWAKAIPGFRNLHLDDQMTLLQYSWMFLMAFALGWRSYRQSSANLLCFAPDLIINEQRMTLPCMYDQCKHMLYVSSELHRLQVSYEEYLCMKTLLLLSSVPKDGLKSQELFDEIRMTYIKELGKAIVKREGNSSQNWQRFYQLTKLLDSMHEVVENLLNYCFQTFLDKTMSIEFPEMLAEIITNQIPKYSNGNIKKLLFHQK
Briefly: Displacement of [3H]-Dexamethasone human GR expressed in 293 cells after 16 hrs by scintillation counting. Format: cell-based, HEK293. Summed up: (§1)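 These followed the MR cytosolic binding protocol (transfected 293 cells, TEGM buffer pH 7.2, 16 h at 4 °C, charcoal separation, scintillation counting of supernatant). The ligand was [3H]-dexamethasone for GR and [3H]-testosterone for AR. Concentrations were run in duplicate; IC50 taken as the mean of duplicate experiments from concentration-response curves.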

In another assay the target is T2, Androgen receptor (Homo sapiens, UniProt P10275).
T2 sequence (P10275 whole entry): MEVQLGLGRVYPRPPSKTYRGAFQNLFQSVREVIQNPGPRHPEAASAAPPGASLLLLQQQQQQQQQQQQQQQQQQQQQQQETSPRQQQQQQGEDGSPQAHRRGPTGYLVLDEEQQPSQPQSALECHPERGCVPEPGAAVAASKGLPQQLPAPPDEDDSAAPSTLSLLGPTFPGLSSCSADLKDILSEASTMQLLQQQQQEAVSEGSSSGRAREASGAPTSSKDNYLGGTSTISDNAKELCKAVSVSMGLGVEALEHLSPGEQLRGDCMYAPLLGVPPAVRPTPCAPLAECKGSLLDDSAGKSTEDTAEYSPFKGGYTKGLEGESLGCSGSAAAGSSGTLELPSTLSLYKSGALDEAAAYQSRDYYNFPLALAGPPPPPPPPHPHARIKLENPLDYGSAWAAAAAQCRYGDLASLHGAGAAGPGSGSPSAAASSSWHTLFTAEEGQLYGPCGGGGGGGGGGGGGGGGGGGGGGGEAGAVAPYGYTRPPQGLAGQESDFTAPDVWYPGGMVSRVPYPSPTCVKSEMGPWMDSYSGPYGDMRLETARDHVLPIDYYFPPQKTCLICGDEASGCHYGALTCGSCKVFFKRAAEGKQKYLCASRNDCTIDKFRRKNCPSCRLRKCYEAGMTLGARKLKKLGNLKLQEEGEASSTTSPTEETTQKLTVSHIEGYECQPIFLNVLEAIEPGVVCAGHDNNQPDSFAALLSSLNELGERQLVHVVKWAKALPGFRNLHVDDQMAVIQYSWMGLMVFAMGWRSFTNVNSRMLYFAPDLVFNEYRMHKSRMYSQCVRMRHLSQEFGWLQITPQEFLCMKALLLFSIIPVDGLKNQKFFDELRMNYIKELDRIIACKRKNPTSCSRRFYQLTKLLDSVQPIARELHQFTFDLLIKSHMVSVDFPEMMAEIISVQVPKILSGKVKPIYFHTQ
In words: Displacement of [3H]-Testosterone from human AR expressed in 293 cells after 16 hrs by scintillation counting. The assay is classed as cell-based, HEK293. Summed up:
as §1
(In general: Loss of bound radioactivity is the signal in a displacement assay; it reports binding, not function.)

The target of assay [1] is T3, Mineralocorticoid receptor (Homo sapiens, UniProt P08235).
T3 sequence (P08235 whole entry): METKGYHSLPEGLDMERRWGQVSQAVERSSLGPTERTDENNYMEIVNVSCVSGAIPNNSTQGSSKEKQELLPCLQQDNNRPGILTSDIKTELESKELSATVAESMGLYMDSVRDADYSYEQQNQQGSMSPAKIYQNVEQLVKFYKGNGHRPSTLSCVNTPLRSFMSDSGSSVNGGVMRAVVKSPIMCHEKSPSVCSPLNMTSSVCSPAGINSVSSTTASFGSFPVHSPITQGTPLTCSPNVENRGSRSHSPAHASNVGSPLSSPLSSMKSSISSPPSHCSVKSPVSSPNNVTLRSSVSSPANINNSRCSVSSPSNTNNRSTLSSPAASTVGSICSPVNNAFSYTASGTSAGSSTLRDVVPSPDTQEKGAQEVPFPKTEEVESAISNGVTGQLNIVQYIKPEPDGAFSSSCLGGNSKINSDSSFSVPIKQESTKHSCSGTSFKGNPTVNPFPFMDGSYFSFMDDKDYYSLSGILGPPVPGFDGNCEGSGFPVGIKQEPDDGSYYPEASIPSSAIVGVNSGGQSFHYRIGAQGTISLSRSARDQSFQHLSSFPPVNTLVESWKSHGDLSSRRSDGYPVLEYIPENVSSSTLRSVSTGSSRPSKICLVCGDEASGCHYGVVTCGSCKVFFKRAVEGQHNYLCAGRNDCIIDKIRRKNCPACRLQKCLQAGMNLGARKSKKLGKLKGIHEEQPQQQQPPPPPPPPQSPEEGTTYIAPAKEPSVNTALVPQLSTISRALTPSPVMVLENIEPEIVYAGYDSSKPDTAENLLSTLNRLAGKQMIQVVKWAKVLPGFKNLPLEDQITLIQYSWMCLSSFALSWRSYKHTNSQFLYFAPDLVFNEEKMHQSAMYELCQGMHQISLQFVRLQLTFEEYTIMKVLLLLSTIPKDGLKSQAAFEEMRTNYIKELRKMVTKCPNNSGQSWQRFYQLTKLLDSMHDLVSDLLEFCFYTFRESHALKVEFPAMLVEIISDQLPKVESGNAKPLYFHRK
In words: Antagonist activity at MR (unknown origin) expressed in COS1 cells after 1 day by luciferase reporter gene assay. Format: cell-based, COS-1. Summed up: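 Human MR plasmid, MMTV-luciferase reporter and pRL-TK were lipofected into COS-1 cells, which were cultured for 1 day. Cells were then reseeded in low-glucose D-MEM with 0.1% BSA. Serial compound concentrations were added with 1 nM aldosterone (final) for 1 day at 37 °C in 5% CO2. Luciferase was read, and IC50 came from a sigmoidal fit.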
On the technique in general: A reporter such as luciferase makes a cellular process visible.

The subject of another assay is HEK293. Briefly: Selectivity ratio of IC50 for human GR expressed in 293 cells to IC50 for human MR expressed in 293 cells. The assay is classed as cell-based.

`CC1(C)OC(=O)C(c2ccc(F)cc2)=C1c1ccc2c(c1)NC(=O)CO2`: the IC50 at Glucocorticoid receptor is 4.7 µM; on Androgen receptor it was over 10 µM.

With `Cc1cc(C2=C(c3ccc(F)cc3)C(=O)NC2C)cc2c1OCC(=O)N2` (stereo not drawn), the values for the IC50 (in assay [1]; at Glucocorticoid receptor; at Androgen receptor) were 0.083 µM, 4.9 µM and over 10 µM, respectively. The Ratio IC50 with HEK293 worked out at 100.

Turning to `CC1NC(=O)C(c2ccc(F)cc2)=C1c1cc(Cl)c2c(c1)NC(=O)CO2` (stereo not drawn), the IC50 was 1.1 µM at Glucocorticoid receptor and over 10 µM at Androgen receptor.

With `CC1NC(=O)C(c2ccc(F)cc2)=C1c1cc(F)c2c(c1)NC(=O)CO2` (stereo not drawn), the IC50 at Glucocorticoid receptor was 5 µM; on Androgen receptor it was over 10 µM.

Take `CC1NC(=O)C(c2ccc(F)cc2)=C1c1ccc2c(c1)NC(=O)CO2` (stereo not drawn): the IC50 is 9.1 µM at Glucocorticoid receptor and over 10 µM at Androgen receptor.

For the compound `CCN1C(=O)C(c2ccc(F)cc2)=C(c2ccc3c(c2)NC(=O)CO3)C1C` (stereo not drawn), the IC50 is 1.6 µM on Glucocorticoid receptor and over 10 µM on Androgen receptor.

With `CCC1OC(=O)C(c2ccc(F)cc2)=C1c1ccc2c(c1)NC(=O)CO2` (stereo not drawn), the figures for the 50% inhibitory concentration (IC50) on Glucocorticoid receptor and at Androgen receptor were 2 µM and over 10 µM, respectively.

On to `CC1C(c2ccc3c(c2)NC(=O)CO3)=C(c2ccc(F)cc2)C(=O)N1C1CC1` (stereo not drawn), for which the IC50 on Glucocorticoid receptor is 2.2 µM; on Androgen receptor it was over 10 µM.

As for `O=C1COc2ccc(C3=C(c4ccc(F)cc4)C(=O)OC3)cc2N1`, the IC50 at Glucocorticoid receptor and at Androgen receptor was over 10 µM in each case.

As for `CC1(F)OC(=O)C(c2ccc(F)cc2)=C1c1ccc2c(c1)NC(=O)CO2` (stereo not drawn), the half-maximal inhibitory concentration (IC50) on Glucocorticoid receptor and on Androgen receptor was over 10 µM each time.

On to `CC1C(c2ccc3c(c2)NC(=O)CO3)=C(c2ccc(F)cc2)C(=O)N1CCO` (stereo not drawn), for which the half-maximal inhibitory concentration (IC50) at Glucocorticoid receptor and at Androgen receptor was over 10 µM in each case.

Regarding `CC1C(c2ccc3c(c2)NC(=O)CO3)=C(c2ccc(F)cc2)C(=O)N1C` (stereo not drawn), the IC50 on Glucocorticoid receptor was 2.1 µM; on Androgen receptor it was over 10 µM.

Consider `Cc1cc(F)ccc1C1=C(c2ccc3c(c2)NC(=O)CO3)COC1=O`, for which the IC50 on Glucocorticoid receptor and on Androgen receptor was over 10 µM each time.

Source of the values: ChEMBL document CHEMBL2417412, “Design, synthesis, and structure-activity relationships of dihydrofuran-2-one and dihydropyrrol-2-one derivatives as novel benzoxazin-3-one-based mineralocorticoid receptor antagonists” (Bioorg Med Chem, 2013).
